Read-outs that look alike come from different tables or passages of the source.
What was measured:
SU-DHL-6 cells = test: Apoptosis assay; assay type: cell-based
Outline: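 SU-DHL-6 cells kept in RPMI 1640 with 10% heat-inactivated FBS and penicillin/streptomycin at 37 °C, 5% CO2. Seeded at 4×10^5/mL and left 24 h, then exposed to one of three concentrations of test compound, or DMSO control, for 24 or 48 h. Stained with Annexin V/7-AAD and read by flow cytometry. Live, early apoptotic and late apoptotic/dead populations counted.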

[1] = Pharmacokinetic study: plasma and brain concentration after a single oral dose; assay type: in vivo, SD rats; details: for Kp: male, SD, rat, brain/plasma, po
Outline: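 Male SD rats (219.0–260.5 g), fasted overnight until 4 h post-dose, given one oral dose of 10, 15 or 55 mg/kg depending on compound. n=3 per time point (0.25–24 h). Jugular blood in K2EDTA; plasma by spinning at 4 °C. Brains taken after decapitation, homogenised in 3-fold saline. Samples precipitated with acetonitrile plus internal standards, then LC-MS/MS. Brain/plasma ratio calculated at Cmax.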

[2] = Ibrutinib concentration in CSF of a PCNSL patient; assay type: in vivo; details: human, po, 560 mg
PCNSL = details: cited from earlier work
[3] = phase II, monotherapy 560 mg/day, intent-to-treat analysis

| SMILES | Induction of apoptosis (SU-DHL-6 cells; SU-DHL-6, 0.5 µM) | Induction of apoptosis (SU-DHL-6 cells; SU-DHL-6, 5 µM, 24 and 48 hours) | Induction of apoptosis (SU-DHL-6 cells; SU-DHL-6, 50 µM, 24 and 48 hours) | Kp [1] | concentration at 2 h [2] | Disease control rate (PCNSL; phase II, monotherapy 560 mg/day, evaluable patients) | Disease control rate (PCNSL; [3]) | Stable diseases (PCNSL; [3]) | Objective response rate (ORR) (PCNSL; recurrent PCNSL patients, single drug, two clinical trials) | Clinical responses (PCNSL; refractory and recurrent PCNSL, 10 of 13 patients) | Patients who achieved CR (PCNSL; refractory and recurrent PCNSL, cohort of 13) | Induction of apoptosis (SU-DHL-6 cells; SU-DHL-6, three concentrations, 24 or 48 hours) | ORR rate (PCNSL; phase I/II trial, relapsed/refractory PCNSL patients) | Pro-apoptosis effect (SU-DHL-6 cells; SU-DHL-6, 50 µM, after another 24 hours (48 h)) | Induction of apoptosis (SU-DHL-6 cells; SU-DHL-6, 24 hours, 0.5 µM or higher) | Induction of apoptosis (SU-DHL-6 cells; SU-DHL-6, lower concentration, after another 24 hours (48 h)) | Unbound concentration in brain ([1]; SD rats, 15 mg/kg orally, 4 hours after administration) |
| --- | --- | --- | --- | --- | --- | --- | --- | --- | --- | --- | --- | --- | --- | --- | --- | --- | --- |
| C=CC(=O)N1CCC[C@@H](n2nc(-c3ccc(Oc4ccccc4)cc3)c3c(N)ncnc32)C1 [ibrutinib] | not observed | subtle | prominent | 0.098 | 0.309 ng/mL | 70% | 62% | 10% | 50–70% | 77% | five |  |  |  |  |  |  |
| CC#CC(=O)N1CC[C@@H](n2c(=O)n(-c3ccc(Oc4ccccc4)cc3)c3c(N)ncnc32)C1 [tirabrutinib] |  |  |  | 0.085 |  |  |  |  |  |  |  | only induced when cells were treated with high dose tirabrutinib for a relatively longer period of time (50 µM, 48 h) | 64% |  |  |  |  |
| C=CC(=O)N1CCC([C@@H]2CCNc3c(C(N)=O)c(-c4ccc(Oc5ccccc5)cc4)nn32)CC1 [zanubrutinib] |  |  |  | 0.035 |  |  |  |  |  |  |  |  |  | maintained | good ability in inducing cell apoptosis | cells recovered from apoptosis | below the limit of detection |
